core dimer inh – blocks dimerization of HCV core protein | 300,000 tested, 0.33% active | inhibition, % at 5 µM | TR-FRET GST/Flag-core106 dimerization, 1536-well | AID 1899;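 active means inhibition above the mean of all tested compounds plus 3 SD, set per screening campaign, cut at about 45% in these data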
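Assay system: Tagged HCV core106 pair (GST and Flag) | Buffer or medium: KF-containing HEPES buffer, pH 7.45, DTT, CHAPS, BSA | Also added: Eu donor and XL665 acceptor anti-tag antibodies | Dosing: One concentration, 5 µM, in 0.5% DMSO | Timing: 4 h at 22.5 °C | Technique: TR-FRET 671 and 617 nm emission | Repeats: Singlicate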
Rce1 inhib – blocks yeast Ras-converting enzyme; Q03530; yeast membranes, quenched prenylated peptide cleavage fluorescence; calls only; 290,000 tested, 0.27% active;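 active means fall in fluorescence gain of 50% or more versus controls, with final raw signal at or below 3038400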
TbMetRS inhib – Trypanosoma brucei MetRS inhibition | purified T. brucei MetRS, ATP depletion, Kinase-Glo luminescence | inhibition, % at 11.9 µM | 360,000 tested, 0.4% active | AID 624268;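 active means inhibition above a per-plate cutoff of the control wells' mean inhibition plus 3 SD, cut at about 5.5% in these data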
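Material: T. brucei methionyl-tRNA synthetase, purified; reagent: substrates ATP, L-methionine and bulk Escherichia coli tRNA; dosing: 11.9 µM single point; timing: 15 min plus 2 h at 25 °C; detection: luminescence of leftover ATP; evaluation: % inhibition; control set: DMSO-only wells as low control; replicates: singlicate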
NadD block – inhibitors of Staphylococcus aureus NadD; AID 602399; 360,000 tested, 0.78% active; inhibition, % at 20 µM; purified NadD enzyme, colorimetric absorbance read-out; in the data active means inhibition above about 26%
Pemphigus Ab inh – human desmoglein-3 autoantibody binding inhibition. P32926. DSG3-coupled beads, scFv-anti-DSG3-GFP binding, flow cytometry; active compounds read low. binding (percent of control), % at 10 µM. 310,000 tested, 0.48% active;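 active means binding more than 3 SD below its plate's average and above zero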;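 further: hits lower antibody fragment binding to DSG3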
Target sequence (P32926 whole entry, looked up, the tested form may be a part): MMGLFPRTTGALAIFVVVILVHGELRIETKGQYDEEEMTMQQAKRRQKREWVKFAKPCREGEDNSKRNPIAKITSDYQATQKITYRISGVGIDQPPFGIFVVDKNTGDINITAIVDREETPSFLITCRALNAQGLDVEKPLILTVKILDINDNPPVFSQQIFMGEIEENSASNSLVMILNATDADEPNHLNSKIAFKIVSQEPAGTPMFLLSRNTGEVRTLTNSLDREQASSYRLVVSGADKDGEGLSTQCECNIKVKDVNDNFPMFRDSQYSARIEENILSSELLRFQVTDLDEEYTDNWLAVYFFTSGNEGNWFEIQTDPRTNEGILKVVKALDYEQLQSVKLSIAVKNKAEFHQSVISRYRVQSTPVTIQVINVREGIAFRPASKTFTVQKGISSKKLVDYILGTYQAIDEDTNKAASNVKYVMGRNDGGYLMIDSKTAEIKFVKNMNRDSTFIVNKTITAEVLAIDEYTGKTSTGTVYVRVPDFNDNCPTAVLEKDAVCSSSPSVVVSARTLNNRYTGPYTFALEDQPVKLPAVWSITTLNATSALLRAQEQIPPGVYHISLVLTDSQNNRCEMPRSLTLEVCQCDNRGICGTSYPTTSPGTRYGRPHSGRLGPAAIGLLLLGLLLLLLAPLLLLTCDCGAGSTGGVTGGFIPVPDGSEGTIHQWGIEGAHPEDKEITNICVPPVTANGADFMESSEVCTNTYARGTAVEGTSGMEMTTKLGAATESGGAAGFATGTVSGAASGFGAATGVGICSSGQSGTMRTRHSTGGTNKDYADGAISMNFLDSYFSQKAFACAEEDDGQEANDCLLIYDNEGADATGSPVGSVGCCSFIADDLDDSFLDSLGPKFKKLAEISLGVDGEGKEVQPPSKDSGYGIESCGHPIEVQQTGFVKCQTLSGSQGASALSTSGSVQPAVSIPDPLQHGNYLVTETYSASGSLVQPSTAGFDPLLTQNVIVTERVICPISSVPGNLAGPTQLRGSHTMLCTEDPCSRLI
TbMetRS confirm – Trypanosoma brucei MetRS inhibition confirmed; shares compounds with TbMetRS inhib; T. brucei MetRS enzyme, luminescence (ATP depletion); inhibition, % at 11.9 µM; 1,400 tested, 93% active; AID 624412; in the data active means inhibition above about 7%
Jurkat cytotox – counter-screen for T. brucei MetRS inhibitors: Jurkat cell cytotoxicity; inhibition, % at 8.3 µM; AID 624413; 1,400 tested, 12% active; shares compounds with TbMetRS inhib; Jurkat cells viability, ATP luminescence; in the data active means inhibition above about 15%
Tb MetRS inh FP – T. brucei MetRS inhibition, orthogonal assay | shares compounds with TbMetRS inhib | purified T. brucei MetRS, fluorescence polarization | inhibition, % at 11.9 µM | 1,400 tested, 44% active | AID 651607; in the data active means inhibition above about 17%
Large screens that a line does not name were inactive (follow-up assays come after a bar, where shown). Compounds with a hit are over-represented: about 1.9% of the library has one in this group of screens.

CC(C)NC(=O)CN1CCC(O)(c2ccccc2)CC1	none
C#Cc1ccc([C@H]2C=C(C(=O)NCc3nc4ccccc4[nH]3)O[C@@H](OCC)[C@@H]2CCCO)cc1	TbMetRS inhib 12 | TbMetRS confirm 36 | Jurkat cytotox inactive | Tb MetRS inh FP 17
Cc1cc(C(=O)NCc2ccccc2Cl)c2ccccc2n1	none
O=C(/C=C/c1ccccc1)Oc1cccc(C(=S)N2CCOCC2)c1	none
CCOC(=O)C1=C(C)N(CCCCCC(=O)O)C(=O)NC1c1cccc([N+](=O)[O-])c1 (configuration not stated)	none
COc1ccc(S(=O)(=O)N2CCN(C)CC2)cc1NC(=O)c1ccccc1C	none
Clc1ccccc1-c1ccc2ncnc(NCc3cccnc3)c2c1	TbMetRS inhib 11.8 (no result: core dimer inh, Rce1 inhib) | TbMetRS confirm 44.5 | Jurkat cytotox inactive | Tb MetRS inh FP 33.4
COC(=O)c1ccccc1NCCO	none
CC(=O)c1c(O)cc(C)n(Nc2nc(C)cc(C)n2)c1=O	none
O=[N+]([O-])c1ccc(OCc2cnc(Cl)s2)c([N+](=O)[O-])c1	TbMetRS inhib 6.7, Pemphigus Ab inh 86.8 | TbMetRS confirm 17.7 | Jurkat cytotox inactive | Tb MetRS inh FP inactive
O=C(NCCCCc1ccccc1)Nc1ccc(F)cc1	TbMetRS inhib 15 | TbMetRS confirm 32 | Jurkat cytotox inactive | Tb MetRS inh FP 21
O=C(NCc1nc2ccccc2[nH]1)C1=C[C@H](c2ccc(Br)cc2)C[C@H](OCc2ccc(CO)cc2)O1	TbMetRS inhib 65.9 | TbMetRS confirm 98.2 | Jurkat cytotox inactive | Tb MetRS inh FP 74.6
O=C(CCCSc1nc2ccccc2[nH]1)NCc1ccc(Cl)cc1	TbMetRS inhib 43.0 | TbMetRS confirm 68.3 | Jurkat cytotox inactive | Tb MetRS inh FP 30.2
COc1ccc(C(=O)N/C(=C\c2cccs2)c2nc3ccccc3[nH]2)cc1OC	TbMetRS inhib 8.2 | TbMetRS confirm 15.9 | Jurkat cytotox inactive | Tb MetRS inh FP inactive
CCOC(=O)CNC(=O)N1CCC(CCC(=O)N(C)Cc2ccccc2)CC1	TbMetRS inhib 5.7 | TbMetRS confirm inactive | Jurkat cytotox inactive | Tb MetRS inh FP inactive
O=C(Nn1c(-c2ccncc2)nc2ccccc2c1=O)c1ccc(Br)cc1	none
CCCCC#Cc1cncc(C(=O)NN)c1	TbMetRS inhib 5.7 | TbMetRS confirm inactive | Jurkat cytotox inactive | Tb MetRS inh FP inactive
COc1ccc(N2CCN(C(=O)c3ccc(Br)cc3)CC2)c([N+](=O)[O-])c1	none (no result: Pemphigus Ab inh)
Cc1ccc(-c2c(C(=O)N/N=C/c3cccs3)nnn2-c2nonc2N)cc1	none
COc1cccc(-c2cnc(C(O)c3cc(F)cc(Cl)c3)[nH]2)c1 (configuration not stated)	TbMetRS inhib 19.6 (no result: core dimer inh, Rce1 inhib, Pemphigus Ab inh) | TbMetRS confirm 40.1 | Jurkat cytotox inactive | Tb MetRS inh FP 18.4
CCOC(=O)CC(NC(=O)Cn1nnc(-c2ccccc2C)n1)c1ccc(OC)cc1 (configuration not stated)	none (no result: TbMetRS inhib, NadD block, Pemphigus Ab inh)
Oc1[nH]c(=S)sc1C=C1N=c2ccccc2=N1	TbMetRS inhib 6.5 | TbMetRS confirm 14.6 | Jurkat cytotox inactive | Tb MetRS inh FP inactive
Cn1c(=O)[nH]c(=O)c2c1nc(CN1CCN(c3ccccc3F)CC1)n2CCCc1ccccc1	none
Cc1ccc(C(=O)N/C(=C\c2cccnc2)c2nc3ccccc3[nH]2)cc1	TbMetRS inhib 15.5 | TbMetRS confirm 35.5 | Jurkat cytotox inactive | Tb MetRS inh FP inactive
Cc1ccccc1OCc1nc2ccc(S(=O)(=O)N3CCOCC3)cc2[nH]1	none
CCCS(=O)(=O)Nc1ccc(Nc2c3ccccc3nc3ccccc23)c(OC)c1	none (no result: core dimer inh, Rce1 inhib)
Cn1nc(C(F)(F)F)c(-c2cccc(C(F)(F)F)c2)c1NC(=O)Nc1ccc(F)cc1	TbMetRS inhib 40.6 | TbMetRS confirm 58.4 | Jurkat cytotox inactive | Tb MetRS inh FP 38.3
CCCc1c(O)c2ccccc2n(-c2ccccc2)c1=O	none
O=S(=O)(c1ccc2c(c1)OCCO2)N1CCC(c2nc3ccc(Cl)cc3[nH]2)CC1	TbMetRS inhib 12 | TbMetRS confirm 17 | Jurkat cytotox 24 | Tb MetRS inh FP inactive
Cc1ccc(CNC(=O)c2cc3c(=O)n4ccccc4nc3n(CC3CCCO3)c2=N)cc1 (configuration not stated)	Rce1 inhib inconclusive
COc1cccc(-c2cnc(C(O)c3cc(Cl)cc(Cl)c3)[nH]2)c1 (configuration not stated)	TbMetRS inhib 54.5 (no result: core dimer inh, Rce1 inhib, Pemphigus Ab inh) | TbMetRS confirm 77.5 | Jurkat cytotox inactive | Tb MetRS inh FP 56.9

Bioassay records: PubChem BioAssay, several laboratories
